# Rows were chosen to be rich in hits. Some 3.1% of all compounds tested hit in one or more screens of this group.
# Apaf1 inhib: blocks human Apaf-1 apoptosome activity; reconstituted apoptosome caspase-3 activity, DEVD-Rh110 fluorescence; O14727; 0.71% of 330,000 active; inhibition, % at 20 µM; active = inhibition of at least 40% at 20 µM;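 note: plate controls were DMSO wells for no effect and DEVD-CHO caspase inhibitor wells for full effect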
#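 Material: cell-free apoptosome with Apaf-1, procaspase-3 and caspase-9; Buffer or medium: Hepes pH 7.5 with detergent and BSA; Reagent: cytochrome c trigger plus (Z-DEVD)2-Rh110 caspase-3 substrate; Times: compound with Apaf-1, dATP, procaspase-3 30 min, then 50 min reaction, room temperature; Technique: Rh110 fluorescence intensity.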
# UBC13 polyUb: human UBC13 polyubiquitination inhibition. P61088. UBC13 polyubiquitin chain formation, TR-FRET. inhibition, % at 20 µM. 0.47% of 330,000 active. AID 485273; in the data active = inhibition above about 45%, passing the limit was not always enough
# MEKK2 mut-MEK5: signal of MEK5 binding to mutant human MEKK2 PB1 domain. 0.35% of 290,000 active. percent response, % at 10 µM. bead flow cytometry, Alexa488-MEK5 binding to MEKK2 mutant; in the data active = percent response above about 24%, passing the limit was not always enough
# MEKK3 PB1 HTS: MEKK3-MEK5 PB1 interaction, increase or decrease; Q99759; bead-based flow cytometry, Alexa488-MEK5 binding to MEKK3; actives lie on both sides; 0 = blocked by unlabeled MEK5, 100 = vehicle; 1.4% of 290,000 active; binding response (% of control), % at 10 µM;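 active = binding response more than 3 SD above or below the average of its plate-row segment, actives on both sides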;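 note: Alexa488 bead fluorescence after subtracting the streptavidin-only scavenger bead signal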
# Target sequence (Q99759 whole entry, looked up): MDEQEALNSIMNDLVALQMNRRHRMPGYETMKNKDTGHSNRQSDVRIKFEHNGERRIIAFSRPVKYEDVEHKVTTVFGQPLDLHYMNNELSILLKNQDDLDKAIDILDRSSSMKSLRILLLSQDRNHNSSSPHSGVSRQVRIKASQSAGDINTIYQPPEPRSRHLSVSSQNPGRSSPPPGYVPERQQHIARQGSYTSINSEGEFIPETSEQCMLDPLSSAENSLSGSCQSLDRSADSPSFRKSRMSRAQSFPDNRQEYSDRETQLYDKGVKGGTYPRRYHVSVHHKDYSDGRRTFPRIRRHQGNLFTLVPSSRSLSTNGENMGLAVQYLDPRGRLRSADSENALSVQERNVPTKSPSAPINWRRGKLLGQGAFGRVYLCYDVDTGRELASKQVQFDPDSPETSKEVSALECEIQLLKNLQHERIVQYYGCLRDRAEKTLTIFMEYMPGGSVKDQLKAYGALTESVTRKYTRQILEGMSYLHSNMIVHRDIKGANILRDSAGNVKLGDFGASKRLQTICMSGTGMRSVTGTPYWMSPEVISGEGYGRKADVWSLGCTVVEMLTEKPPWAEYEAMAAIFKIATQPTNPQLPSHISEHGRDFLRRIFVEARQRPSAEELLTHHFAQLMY
# PREPL inh: inhibits the human prolyl oligopeptidase-like enzyme; Q4J6C6; recombinant PREPL, fluorescence polarization activity-based probe; inhibition, % at 5.96 µM; 0.68% of 320,000 active; AID 2751; in the data active = inhibition above about 43%;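 note: 0% = enzyme with DMSO and 100% = wells lacking enzyme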
# MEKK2wt PB1 HTS: raises or lowers MEK5 binding to wildtype human MEKK2 PB1 domain. 1.1% of 290,000 active. bead flow cytometry, Alexa488-MEK5 binding to MEKK2 WT; actives lie on both sides. binding response (% of control), % at 10 µM. AID 1531; in the data active = binding response below about 67% or above about 130%
# MEKK2wt confirm: raises or lowers MEK5 binding to wildtype human MEKK2, retest. AID 1892. 2.4% of 5,900 active. shares compounds with MEKK3 PB1 HTS. binding response (% of control), % at 10 µM. bead flow cytometry, Alexa488-MEK5 binding to MEKK2 WT; actives lie on both sides; in the data active = binding response below about 16% or above about 210%; inactive = in between
# MEKK2mut-MEK5: signal of MEK5 binding to mutant human MEKK2, retest; AID 1893; bead flow cytometry, Alexa488-MEK5 binding to MEKK2 mutant; percent response, % at 10 µM; shares compounds with MEKK3 PB1 HTS; 2% of 5,900 active; in the data active = percent response mostly above about 71%, no sharp cut-off; inactive = mostly below about 38%;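 note: higher means compound restores mutant binding toward wildtype level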
# MEKK3 confirm: MEKK3-MEK5 PB1 inhibition, single concentration confirmation. shares compounds with MEKK3 PB1 HTS. bead flow cytometry, Alexa488-MEK5 binding to MEKK3; stronger effect = lower value. binding response (% of control), % at 10 µM. 1.8% of 5,900 active;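 active = binding response below 72% of control, or above a set upper limit, though filed actives all read lower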;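 note: 100% = DMSO only wells and 0% = binding blocked by excess unlabeled MEK5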
# The depositor's hits bear a star; i = inactive; ? = inconclusive; . = no result given; [ ] = remark or other dose.
SMILES,Apaf1 inhib,UBC13 polyUb,MEKK2 mut-MEK5,MEKK3 PB1 HTS,PREPL inh,MEKK2wt PB1 HTS,MEKK2wt confirm,MEKK2mut-MEK5,MEKK3 confirm
Cn1cc(C(=O)c2cccc(Cl)c2)cc1/C=N\O,6,7,-12,42*[inhibitor],-4,59,99,4,98
O=S(=O)(Cc1ccc(Cl)cc1)NCc1ccc2c(c1)OCO2,10,3,3,97,-10,102,.,.,.
CN(C)CCCN(C(=O)c1ccc(S(=O)(=O)N2CCOCC2)cc1)c1nc2cc3c(cc2s1)OCO3,3,15,4,100,17,106,.,.,.
O=C(COC(=O)Cc1ccccc1[N+](=O)[O-])NNC(=O)c1ccc([N+](=O)[O-])cc1,14,-16,.,.,14,.,.,.,.
Nc1nonc1C(=O)NCCNCc1ccccc1OCc1ccc(F)cc1,-12,4,17,107,-56,153*,118,5,102
Cc1cc(N/N=C/c2ccc(Cl)cc2Cl)nc(NCc2ccccc2)n1,7,2,38,102,-9,161*,164,38,105
CCSC1=NCCN1S(=O)(=O)c1ccccc1,9,9,-16,50*[inhibitor],0,58,103,-2,106
Cc1ccc(S(=O)(=O)N(c2ccc(Br)cc2)C2C=CS(=O)(=O)C2)cc1 (centres undefined),-5,-8,-2,102,7,95,.,.,.
COc1ccc(C)cc1NC(=O)COC(C)=O,-4,-7,-5,74*[inhibitor],9,79,101,0,103
Cc1ccc(Nc2nc(N)[nH]c(=O)c2N=O)cc1,7,-55,4,93,20,100,.,.,.
Cc1cc(C)c(C(=O)COC(=O)C2CC3CCCC(C2)C3=O)c(C)c1 (centres undefined),28,-3,.,.,19,.,.,.,.
COc1ccc(-c2nnc(C)c3nocc23)cc1,9,-14,4,104,20,101,.,.,.
O=C(NCc1ccccc1)C1CCCN(c2ncnc3c2nc2n3CCCCC2)C1 (centres undefined),8,5,-15,93,9,95,.,.,.
C=CCOc1ccc(/C=C2\N=C(C)OC2=O)cc1OC,11,0,-6,61*[inhibitor],11,53*[inhibitor],103,3,101
CC1(C)Cc2cccc(OCC(=O)Nc3cccnc3)c2O1,1,2,9,130*,1,122,98,-4,99
COc1ccc(-c2csc(N(CCCN(C)C)C(=O)c3ccc(Br)cc3)n2)cc1,20,21,11,110,-35,142*,135,16,103
CCOc1ccc2c(c1)c(N=NC(N)=S)c(O)n2C,-35,?,-1,101,9,98,.,.,.
[N-]=[N+]=NC[C@H](Cc1ccccc1)N1CC[C@@H](NC(=O)OCc2ccccc2)CCC1=O,10,-2,-4,103,15,95,.,.,.
N#C/C(=C\c1cn(Cc2ccc(F)cc2)c2ccccc12)C(=O)NCc1ccco1,6,-3,0,129*,9,103,97,-3,100
O=C(NCc1cccnc1)c1ccccc1[N+](=O)[O-],3,4,3,102,11,101,.,.,.
CCC12CN3CCN(CC(C3)/C1=N\NC(=O)Nc1ccccc1)C2,3,-3,1,129*,1,108,103,5,103
Cc1cc(C(=O)NC2=NCCS2)c2ccccc2n1,3,-6,5,132*,8,118,105,5,106
Cc1ccc2nc(SCC(=O)NCc3ccco3)c(C#N)cc2c1,-2,-1,-1,98,-4,90,.,.,.
OCCNC(=S)NCCc1ccccc1,4,4,0,132*,-8,109,100,0,100
CC(=O)Nc1ccc(C(=O)NCC2CCCCC2)cc1,1,1,-4,100,-5,102,.,.,.
SMILES,Apaf1 inhib,UBC13 polyUb,MEKK2 mut-MEK5,MEKK3 PB1 HTS,PREPL inh,MEKK2wt PB1 HTS,MEKK2wt confirm,MEKK2mut-MEK5,MEKK3 confirm
Cc1cc(Cl)c2oc(C(=O)N3CCN(c4ccncc4)CC3)c(C)c2c1,29,16,25*,106,5,147*,153,30,111
CCOC(=O)c1ccc2[nH]c3c(c2c1)CN(C)CC3,3,20,24*,105,14,129,124,16,100
C=C(C)c1cccc(C(C)(C)NC(=O)NCc2ccc(OC)cc2)c1,-12,11,0,133*,-3,104,104,6,105
COc1ccc(-c2oc3ccc(-c4cc(OC)c(OC)c(OC)c4)cc3c2C#Cc2ccsc2)cc1,2,-5,-2,98,4,100,.,.,.
NC(=O)COC(=O)c1oc2ccccc2c1CSc1ccc(Cl)cc1,15,10,1,157*,1,114,104,1,102
Cc1ccc(NC(=O)CNC(=O)c2ccco2)c(Cl)c1,1,5,2,104,0,102,.,.,.
CC(c1ccccc1)N1CC(C(=O)N2CCN(Cc3ccc(C#N)cc3)CC2)CC1=O (centres undefined),0,-1,.,.,.,.,.,.,.
Cc1ccc(C(=O)Nc2cccnc2)cc1S(=O)(=O)N1CCOCC1,-1,2,10,129*,-8,125,107,6,105
CCN1/C(=C\c2ccc3cc(C)ccc3[n+]2CC)Sc2cc(C)c(C)cc21,.,.,15,44*[inhibitor],.,29*,15*[inhibitor],-29,61*
CC1C(=O)N2CCCc3cc(NS(=O)(=O)c4ccccc4)cc1c32 (centres undefined),4,-6,.,.,10,.,.,.,.
OC(COC(c1ccc(F)cc1)c1ccc(F)cc1)CN1CCc2ccccc2C1 (centres undefined),6,2,1,136*,9,112,115,5,100
Cc1ccc2oc(=O)n(CCCOc3ccccc3)c2c1,18,2,4,125*,-11,121,102,9,102

# High-throughput results deposited in PubChem by several laboratories.
